From ChEMBL document CHEMBL1124172 (J Med Chem, 1988)
≈ marks a conversion by molar mass, not a printed value. Calls of active or inactive are those of the source. The calls are words filed in the database; no cut-off is given here.

Tests used:
Mus musculus [1] = assay: In vivo antitumor activity against P388 Lymphocytic Leukemia in mice at 200 mg/kg expressed as T/C value w.r.t. compound 6; type: functional
Mus musculus [2] = assay: In vivo antitumor activity against P388 Lymphocytic Leukemia measured as Survivors on day 5 at 400 mg/kg, w.r.t. compound 6; 4/4; type: functional
Mus musculus [3] = assay: In vivo antitumor activity against P388 Lymphocytic Leukemia in mice at 800 mg/kg expressed as T/C value w.r.t. compound 6; type: functional
Mus musculus [4] = assay: In vivo antitumor activity against P388 Lymphocytic Leukemia measured as Survivors on day 5 at 800 mg/kg, w.r.t. compound 6; 4/4; type: functional
Mus musculus [5] = assay: In vivo antitumor activity against P388 Lymphocytic Leukemia in mice at 400 mg/kg expressed as T/C value w.r.t. compound 6; type: functional
Mus musculus [6] = assay: In vivo antitumor activity against P388 Lymphocytic Leukemia measured as Survivors on day 5 at 200 mg/kg, w.r.t. compound 6; 4/4; type: functional
A204 = assay: In vitro cytotoxicity against human A204 Rhabdomyosarcoma cell line; type: functional, cell-based
Outline: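 A204 human rhabdomyosarcoma soft-agarose colony assay. 10^4 trypsin/EDTA-dissociated cells in 0.3% agarose over a 0.5% agarose base, in DMEM with 10% FCS, at 37 °C and 5% CO2. Compound was applied in an upper medium layer on day 1 for 24 h, then washed out. Colonies >60 µm were counted after 7–9 days by tetrazolium stain and image analysis. Quadruplicates with vehicle controls, at least four concentrations up to 100 or 1000 µg/mL. IC50 from a monoexponential least-squares fit over at least three preparations, mean ± SE.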

Mus musculus [7] = assay: In vivo antitumor activity against P388 Lymphocytic Leukemia in mice at 15.5 mg/kg expressed as T/C value; type: functional
Mus musculus [8] = assay: In vivo antitumor activity against P388 Lymphocytic Leukemia in mice at 62 mg/kg expressed as T/C value; type: functional
Mus musculus [9] = assay: In vivo antitumor activity against P388 Lymphocytic Leukemia in mice at 31 mg/kg expressed as T/C value; type: functional
Mus musculus [10] = assay: In vivo antitumor activity against P388 Lymphocytic Leukemia measured as Survivors on day 5 at 7.75 mg/kg; 6/6; type: functional
Mus musculus [11] = assay: In vivo antitumor activity against P388 Lymphocytic Leukemia measured as survivors on day 5 at 62 mg/kg; 6/6; type: functional
Mus musculus [12] = assay: In vivo antitumor activity against P388 Lymphocytic Leukemia measured as Survivors on day 5 at 31 mg/kg; 6/6; type: functional
Mus musculus [13] = assay: In vivo antitumor activity against P388 Lymphocytic Leukemia in mice at 7.75 mg/kg expressed as T/C value; type: functional
Mus musculus [14] = assay: In vivo antitumor activity against P388 Lymphocytic Leukemia measured as Survivors on day 5 at 15.5 mg/kg; 5/6; type: functional
Mus musculus [15] = assay: In vivo antitumor activity against P388 Lymphocytic Leukemia in mice at 1300 mg/kg expressed as T/C value; Toxic; type: toxicity, organism-based; design: dose 1300 mg/kg
Mus musculus [16] = assay: Weight difference when tested in vivo for antitumor activity against P388 Lymphocytic Leukemia; weight difference expressed as (T-C); Not active; type: functional, organism-based
Mus musculus [17] = assay: In vivo antitumor activity against P388 Lymphocytic Leukemia measured as Survivors on day 5 at 650 mg/kg; 0/6; type: functional
Mus musculus [18] = assay: In vivo antitumor activity against P388 Lymphocytic Leukemia measured as survivors on day 5 at 325 mg/kg (repeat); 0/6; type: functional
Mus musculus [19] = assay: In vivo antitumor activity against P388 Lymphocytic Leukemia in mice at 81.25 mg/kg expressed as T/C value (repeat); type: functional
P388 = assay: Weight difference when tested in vivo for antitumor activity against P388 Lymphocytic Leukemia; weight difference expressed as (T-C); type: functional, Mus musculus
Mus musculus [20] = assay: In vivo antitumor activity against P388 Lymphocytic Leukemia in mice expressed as T/C value; Toxic
Mus musculus [21] = assay: In vivo antitumor activity against P388 Lymphocytic Leukemia measured as survivors on day 5 at 81.25 mg/kg (repeat); 6/6; type: functional
Mus musculus [22] = assay: In vivo antitumor activity against P388 Lymphocytic Leukemia measured as survivors on day 5 at 162.50 mg/kg (repeat); 6/6; type: functional; settings: dose 162.5 mg/kg
Mus musculus [23] = assay: In vivo antitumor activity against P388 Lymphocytic Leukemia measured as Survivors on day 5 at 162.50 mg/kg; 6/6; type: functional; settings: dose 162.5 mg/kg
Mus musculus [24] = assay: In vivo antitumor activity against P388 Lymphocytic Leukemia measured as Survivors on day 5 at 325 mg/kg; 0/6; type: functional
Mus musculus [25] = assay: In vivo antitumor activity against P388 Lymphocytic Leukemia in mice at 162.50 mg/kg expressed as T/C value; type: functional; settings: dose 162.5 mg/kg
Mus musculus [26] = assay: In vivo antitumor activity against P388 Lymphocytic Leukemia in mice at 162.5 mg/kg expressed as T/C value(repeat); type: functional
Mus musculus [27] = assay: In vivo antitumor activity against P388 Lymphocytic Leukemia in mice at 325 mg/kg expressed as T/C value); Toxic; type: toxicity, organism-based; design: dose 325 mg/kg
Mus musculus [28] = assay: In vivo antitumor activity against P388 Lymphocytic Leukemia measured as Survivors on day 5 at 1300 mg/kg; 0/6; type: functional
Mus musculus [29] = assay: In vivo antitumor activity against P388 Lymphocytic Leukemia in mice at 650 mg/kg expressed as T/C value; Toxic; type: toxicity, organism-based; design: dose 650 mg/kg
Mus musculus [30] = assay: In vivo antitumor activity against P388 Lymphocytic Leukemia measured as survivors on day 5 at 40.60 mg/kg (repeat); 6/6; type: functional; settings: dose 40.6 mg/kg
Mus musculus [31] = assay: In vivo antitumor activity against P388 Lymphocytic Leukemia in mice at 40.60 mg/kg expressed as T/C value (repeat); type: functional; settings: dose 40.6 mg/kg
Mus musculus [32] = assay: In vivo antitumor activity against P388 Lymphocytic Leukemia measured as Survivors on day 5 at 23 mg/kg; 6/6; type: functional
Mus musculus [33] = assay: In vivo antitumor activity against P388 Lymphocytic Leukemia in mice at 92 mg/kg expressed as T/C value; type: functional
Mus musculus [34] = assay: In vivo antitumor activity against P388 Lymphocytic Leukemia in mice at 23 mg/kg expressed as T/C value; type: functional
Mus musculus [35] = assay: In vivo antitumor activity against P388 Lymphocytic Leukemia measured as Survivors on day 5 at 92 mg/kg; 6/6; type: functional
Mus musculus [36] = assay: In vivo antitumor activity against P388 Lymphocytic Leukemia in mice at 11.50 mg/kg expressed as T/C value; type: functional; settings: dose 11.5 mg/kg
Mus musculus [37] = assay: In vivo antitumor activity against P388 Lymphocytic Leukemia measured as Survivors on day 5 at 46 mg/kg; 6/6; type: functional
Mus musculus [38] = assay: In vivo antitumor activity against P388 Lymphocytic Leukemia in mice at 46 mg/kg expressed as T/C value; type: functional
Mus musculus [39] = assay: Weight difference when tested in vivo for antitumor activity against P388 Lymphocytic Leukemia; type: functional
Mus musculus [40] = assay: In vivo antitumor activity against P388 Lymphocytic Leukemia measured as Survivors on day 5 at 11.50 mg/kg; 6/6; type: functional; settings: dose 11.5 mg/kg
Mus musculus [41] = assay: In vivo antitumor activity against P388 Lymphocytic Leukemia measured as Survivors on day 5 at 1500 mg/kg; 6/6; type: functional
Mus musculus [42] = assay: In vivo antitumor activity against P388 Lymphocytic Leukemia in mice at 375 mg/kg expressed as T/C value
Mus musculus [43] = assay: In vivo antitumor activity against P388 Lymphocytic Leukemia in mice at 750 mg/kg expressed as T/C value; type: functional
Mus musculus [44] = assay: In vivo antitumor activity against P388 Lymphocytic Leukemia measured as Survivors on day 5 at 375 mg/kg; 6/6; type: functional
Mus musculus [45] = assay: In vivo antitumor activity against P388 Lymphocytic Leukemia in mice at 1500 mg/kg expressed as T/C value; type: functional
Mus musculus [46] = assay: In vivo antitumor activity against P388 Lymphocytic Leukemia measured as Survivors on day 5 at 187.5 mg/kg; 6/6; type: functional
Mus musculus [47] = assay: In vivo antitumor activity against P388 Lymphocytic Leukemia in mice at 187.5 mg/kg expressed as T/C value; type: functional
Mus musculus [48] = assay: In vivo antitumor activity against P388 Lymphocytic Leukemia measured as Survivors on day 5 at 750 mg/kg; 6/6; type: functional

## CC(C)C(O)(C(=O)OC1CCN2CCC(CO)C12)C(C)O (configuration not stated)
Mus musculus [1]
  T/C: 126%
Mus musculus [2]
  Survivors: 4
Mus musculus [3]
  T/C: 180%
Mus musculus [4]
  Survivors: 4
Mus musculus [5]
  T/C: 123%
Mus musculus [6]
  Survivors: 4

## CC(C)[C@](O)(C(=O)OCC1=CC[N+]2([O-])CC[C@@H](O)[C@@H]12)[C@H](C)O (some centres not stated) [INDICINE N-OXIDE]
A204
  IC50: 125 µg/mL (≈ 396 µM)

## CCC(O)(C(=O)OCC1=CC[N+]2([O-])CC[C@H](OC(=O)[C@](O)(CC)c3ccccc3)[C@@H]12)c1ccccc1 (some centres not stated)
Mus musculus [7]
  T/C: 100%
Mus musculus [8]
  T/C: 127%
Mus musculus [9]
  T/C: 109%
Mus musculus [10]
  Survivors: 6
Mus musculus [11]
  Survivors: 6
Mus musculus [12]
  Survivors: 6
Mus musculus [13]
  T/C: 106%
Mus musculus [14]
  Survivors: 5

## CC(C)C(O)(C(=O)OCC1CCN2CC[C@@H](O)[C@@H]12)C(C)O (some centres not stated)
Mus musculus [15]
  T/C: Toxic
Mus musculus [16]
  Weight difference: inactive
A204
  IC50: 400 µg/mL (≈ 1330 µM)
Mus musculus [17]
  Survivors: 0
Mus musculus [18]
  Survivors: 0
Mus musculus [19]
  T/C: 102%
P388
  Weight difference: 0.5
Mus musculus [20]
  T/C: Toxic
Mus musculus [21]
  Survivors: 6
Mus musculus [22]
  Survivors: 6
Mus musculus [23]
  Survivors: 6
Mus musculus [24]
  Survivors: 0
Mus musculus [25]
  T/C: 92%
Mus musculus [26]
  T/C: 98%
Mus musculus [27]
  T/C: Toxic
Mus musculus [28]
  Survivors: 0
Mus musculus [29]
  T/C: Toxic
Mus musculus [30]
  Survivors: 6
Mus musculus [31]
  T/C: 96%

## CC(C)C(O)(C(=O)O[C@@H]1CCN2CC[C@H](CO)[C@H]12)C(C)O (some centres not stated)
Mus musculus [32]
  Survivors: 6
Mus musculus [33]
  T/C: 98%
Mus musculus [34]
  T/C: 107%
Mus musculus [35]
  Survivors: 6
Mus musculus [36]
  T/C: 111%
Mus musculus [37]
  Survivors: 6
Mus musculus [38]
  T/C: 105%
Mus musculus [39]
  Weight difference: -1.2
Mus musculus [40]
  Survivors: 6

## CC(C)C(O)(C(=O)OCC1CC[N+]2([O-])CC[C@@H](O)[C@@H]12)C(C)O (some centres not stated)
Mus musculus [41]
  Survivors: 6
A204
  IC50: 320 µg/mL (≈ 1010 µM)
Mus musculus [42]
  T/C: 106%
Mus musculus [43]
  T/C: 95%
Mus musculus [44]
  Survivors: 6
Mus musculus [45]
  T/C: 106%
Mus musculus [46]
  Survivors: 6
Mus musculus [47]
  T/C: 94%
Mus musculus [48]
  Survivors: 6
